V1R ag counter = counter-screen for oxytocin receptor agonists: human V1a receptor agonists; AID 2797; activation, % at 3 µM; 320,000 tested, 0.25% active; P37288; CHO-V1R cells, Fluo-8 calcium fluorescence, agonist mode; 0% DMSO, 100% 3 nM vasopressin;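 active = activation above the mean activation of all tested compounds plus 3 SD, per screening run, cut at about 20% in these data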;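 also: signal is peak over basal fluorescence ratio across a 100 second FLIPR read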
OXTR potentiator = potentiators of human oxytocin receptor. P30559. CHO-OTR cells, Fluo-8 calcium fluorescence, potentiator mode; 0% = oxytocin EC15, 100% = EC100. activation, % at 3 µM. 320,000 tested, 0.061% active;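 active = activation above that plate's cutoff, the mean activation of tested compounds plus 3 SD, cut at about 6.6% in these data, passing the limit was not always enough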;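 also: 100% uses oxytocin at 75 nM as the full agonist control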
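Assay system: CHO cell line stably expressing human OTR | Also added: Oxytocin at about EC15, sub-maximal agonist stimulus | Times: Compound 6 min at room temperature before oxytocin, 100 s read | Measured by: Fluo-8 intracellular calcium fluorescence, ex 470-495, em 515-575 nm | Controls: EC15 oxytocin alone as 0%, 75 nM oxytocin as 100%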
OXTR ag = human OXTR agonism | CHO-OTR cells, Fluo-8 calcium fluorescence; normalized: DMSO 0%, oxytocin 100% | activation, % at 3 µM | 320,000 tested, 0.32% active;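 active = activation above the mean of all tested compounds plus 3 SD, cutoff set per screening run, cut at about 20% in these data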;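 also: peak over basal fluorescence ratio from a 100 s FLIPR kinetic read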
zfTRPN1 agonist = activates the zebrafish TRPN1 channel; activation, % at 3 µM; 220,000 tested, 0.18% active; AID 1424; HEK293 zebrafish TRPN1-YFP, Fluo-8 calcium fluorescence; 100% = response to 87 µM carbachol;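 active = activation above its plate's cutoff, the mean activation of test wells on that plate plus 3 SD, cut at about 19% in these data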;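 also: 0% = DMSO alone and 100% = 87 µM carbachol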
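Material: zebrafish TRPN1-YFP in HEK293 cells. Doses: one dose of 3 µM, 0.3% DMSO. Incubation: dye 1 h 37 °C plus 30 min RT. Measured by: intracellular calcium fluorescence with Fluo-8.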
CRFR2-BP ag = CRF-BP/CRF-R2 complex agonism. AID 588473. 350,000 tested, 0.46% active. HEK293 CRF-R2/CRF-BP, calcium dye fluorescence (FLIPR); percent of saturating CRF peptide response. activation, % at 13.2 µM;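 active = activation of at least 50%, plus an integration ratio under a set limit after plate pattern correction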;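 also: plate controls were neutral control wells without compound for no effect and CRF at EC100 for full effect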
TRPML3 agonist = human mucolipin-3 channel agonism | 220,000 tested, 0.29% active | Q8TDD5 | activation, % at 3 µM | HEK293 TRPML3-YFP, Fluo-8 calcium fluorescence; 100% = the carbachol control signal;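 active = activation above its plate's cutoff, the mean activation of the plate's test wells plus 3 SD, cut at about 12% in these data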;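 also: 0% = DMSO only wells and 100% = carbachol wells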
Target sequence (Q8TDD5 whole entry, looked up): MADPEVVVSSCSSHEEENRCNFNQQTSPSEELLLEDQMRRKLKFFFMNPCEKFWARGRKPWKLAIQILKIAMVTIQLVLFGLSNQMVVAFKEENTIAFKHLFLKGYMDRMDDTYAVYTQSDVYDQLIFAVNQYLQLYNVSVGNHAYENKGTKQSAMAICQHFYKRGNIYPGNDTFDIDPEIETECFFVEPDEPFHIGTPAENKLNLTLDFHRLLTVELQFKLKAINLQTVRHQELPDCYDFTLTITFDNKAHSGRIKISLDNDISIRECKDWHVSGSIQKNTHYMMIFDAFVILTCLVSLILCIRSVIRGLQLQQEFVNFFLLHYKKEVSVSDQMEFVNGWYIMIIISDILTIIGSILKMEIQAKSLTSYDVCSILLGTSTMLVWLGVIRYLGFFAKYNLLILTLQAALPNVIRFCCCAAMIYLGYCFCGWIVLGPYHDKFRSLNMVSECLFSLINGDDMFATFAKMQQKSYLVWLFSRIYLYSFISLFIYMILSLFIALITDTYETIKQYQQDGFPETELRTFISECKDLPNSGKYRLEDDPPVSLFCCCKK
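Test system – HEK293 line with stable expression of human TRPML3-YFP channel · Control set – carbachol 87 µM final as high control (100%), DMSO as low control (0%) · Signal – Fluo-8 calcium dye fluorescence, ex 470-495, em 515-575 nm · Incubation – 1-h 37 °C dye load, 5-s basal, 120-s post-compound reads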
Starred values were filed as active, the others as inactive. The list is not random: actives were taken first. Their share in the collection is about 0.83%.

Screening O=C(Nc1cccc(F)c1)c1cc(S(=O)(=O)N2CCOCC2)ccc1N1CCCC1 returned V1R ag counter 0, OXTR potentiator -8, OXTR ag 0 and CRFR2-BP ag 66*.
For CCOc1cc(/C=N/NC(=O)c2ccc(CN3CCOCC3)cc2)ccc1OC the results were V1R ag counter 1, OXTR potentiator 3, OXTR ag 0, zfTRPN1 agonist 1, CRFR2-BP ag -1 and TRPML3 agonist -2.
Screening CCCN(C#N)c1nc(NCC)nc(NC(C)C)n1 returned V1R ag counter -1, OXTR potentiator -7, OXTR ag -1, zfTRPN1 agonist 0, CRFR2-BP ag 0 and TRPML3 agonist 0.
Screening O=[N+]([O-])c1ccc(/C=N/N/C(=N/c2ccccn2)c2ccccn2)cc1 returned V1R ag counter -1, OXTR potentiator -3, OXTR ag 0, zfTRPN1 agonist 0, CRFR2-BP ag 2 and TRPML3 agonist 0.
`COc1ccc(N/N=C(\C#N)C(N)=O)cc1` gave V1R ag counter 0, OXTR potentiator -3, OXTR ag 0, zfTRPN1 agonist 1, CRFR2-BP ag -1 and TRPML3 agonist 1.
`N#Cc1c(-c2ccc(F)cc2)cc(-c2ccccc2)nc1SCC(=O)NCC(=O)O` gave V1R ag counter 0, OXTR potentiator -4, OXTR ag -1, zfTRPN1 agonist -1, CRFR2-BP ag 62* and TRPML3 agonist 1.
CC1(c2ccc(OC(F)F)cc2)NC(=O)N(CC(=O)c2ccc3c(c2)OCO3)C1=O (configuration not stated) was read as V1R ag counter 39*, OXTR potentiator -22, OXTR ag 41* and CRFR2-BP ag 86*.
COc1ccccc1N1CCN(C(=O)C2CCCN(S(=O)(=O)c3ccc(C)cc3)C2)CC1 (configuration not stated) was read as V1R ag counter 9, OXTR potentiator -4, OXTR ag 7 and CRFR2-BP ag 0.
Screening CC[n+]1c(/C=C/N(C)c2ccccc2)oc2ccc(Cl)cc21 returned V1R ag counter 6, OXTR potentiator 2, OXTR ag 1, zfTRPN1 agonist 0, CRFR2-BP ag 2 and TRPML3 agonist 0.
Cc1cc(S(=O)(=O)Nc2ccc3cn[nH]c3c2)c(C)cc1Cl was read as V1R ag counter 12, OXTR potentiator -13, OXTR ag 9 and CRFR2-BP ag 2.
Screening Nc1nonc1-n1nnc(C(=O)N/N=C/c2ccccc2)c1CSc1ccc(Cl)cc1 returned V1R ag counter 1, OXTR potentiator -10, OXTR ag 0, zfTRPN1 agonist 0, CRFR2-BP ag 110* and TRPML3 agonist 1.
For C/C(=C\C=C(C#N)C#N)c1cc(C#N)c(N)o1 the results were zfTRPN1 agonist 8, CRFR2-BP ag 64* and TRPML3 agonist 6.
Screening CCn1cc(C(=O)N2CCCC(CO)(Cc3ccccc3C)C2)cn1 (configuration not stated) returned V1R ag counter 0, OXTR potentiator -1, OXTR ag 0 and CRFR2-BP ag 2.
Screening COc1cc(OC)c(OC)cc1/C=C1/Cc2ccccc2C1=O returned V1R ag counter 4, OXTR potentiator -15, OXTR ag 3 and CRFR2-BP ag 51*.
Screening Cc1cc(/C=C2\C(=N)N3N=C(S(C)(=O)=O)SC3=NC2=O)c(C)n1Cc1ccccc1 returned V1R ag counter -1, OXTR potentiator -12, OXTR ag -1, zfTRPN1 agonist 0, CRFR2-BP ag -3 and TRPML3 agonist 0.
`CCOC(=O)c1sc(NC(=S)NC(=O)c2cccc(OC)c2)nc1C` gave V1R ag counter 0, OXTR potentiator -16, OXTR ag 0 and CRFR2-BP ag 58*.
For CN(Cc1nc(-c2ccccn2)no1)S(=O)(=O)c1ccc(Cl)cc1 the results were V1R ag counter 1, OXTR potentiator -2, OXTR ag 1, zfTRPN1 agonist 0, CRFR2-BP ag 54* and TRPML3 agonist 1.

Source: PubChem
